Laboratory results published in ChEMBL document CHEMBL1165943, “Design and synthesis of new anticancer pyrimidines with multiple-kinase inhibitory effect” (Bioorg Med Chem, 2010).

Assays:
MOLT-4 = assay: Cytotoxicity against human MOLT4 cells assessed as cell growth at 0.001 uM after 48 hrs by sulforhodamine B assay; type: functional; settings: MOLT-4, 48 h, read-out: Activity
T47D [1] = assay: Cytotoxicity against human T47D cells assessed as cell growth at 0.001 uM after 48 hrs by sulforhodamine B assay; type: functional; settings: read-out: Activity
T47D [2] = assay: Cytotoxicity against human T47D cells assessed as cell growth at 0.01 uM after 48 hrs by sulforhodamine B assay; type: functional; settings: read-out: Activity
HT-29 [3] = assay: Cytotoxicity against human HT-29 cells assessed as cell growth at 100 nM after 48 hrs by sulforhodamine B assay; type: functional; settings: HT-29, 48 h, read-out: Activity
OVCAR-8 = assay: Cytotoxicity against human OVCAR8 cells assessed as cell growth at 100 nM after 48 hrs by sulforhodamine B assay; type: functional; settings: OVCAR-8, 48 h, read-out: Activity
SNB-19 = assay: Cytotoxicity against human SNB19 cells assessed as cell growth at 10 uM after 48 hrs by sulforhodamine B assay; type: functional; settings: SNB-19, 48 h, read-out: Activity
NCI-H522 = assay: Cytotoxicity against human NCI-H522 cells assessed as cell growth at 0.01 uM after 48 hrs by sulforhodamine B assay; type: functional; settings: NCI-H522, 48 h, read-out: Activity
SN12C [4] = assay: Cytotoxicity against human SN12C cells assessed as cell growth at 10 uM after 48 hrs by sulforhodamine B assay; type: functional; settings: read-out: Activity
MCF7 = assay: Cytotoxicity against human MCF7 cells assessed as cell growth at 10 uM after 48 hrs by sulforhodamine B assay; type: functional; settings: MCF7, 48 h, read-out: Activity
[5] = Cytotoxicity against human Hs 578T cells assessed as cell growth at 10 uM after 48 hrs by sulforhodamine B assay; type: functional; settings: read-out: Activity
[6] = Cytotoxicity against human RPMI8266 cells assessed as cell growth at 1 uM after 48 hrs by sulforhodamine B assay; type: functional; settings: read-out: Activity
HCT-15 = assay: Cytotoxicity against human HCT15 cells assessed as cell growth at 1 uM after 48 hrs by sulforhodamine B assay; type: functional; settings: HCT-15, 48 h, read-out: Activity
SF-268 = assay: Cytotoxicity against human SF268 cells assessed as cell growth at 1 uM after 48 hrs by sulforhodamine B assay; type: functional; settings: SF-268, 48 h, read-out: Activity
OVCAR-3 = assay: Cytotoxicity against human OVCAR-3 cells assessed as cell growth at 0.01 uM after 48 hrs by sulforhodamine B assay; type: functional; settings: OVCAR-3, 48 h, read-out: Activity
A498 = assay: Cytotoxicity against human A498 cells assessed as cell growth at 0.01 uM after 48 hrs by sulforhodamine B assay; type: functional; settings: A498, 48 h, read-out: Activity
Summary of the method: (§1)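 Cells grown in RPMI 1640 with 5% FBS and 2 mM L-glutamine, seeded at 5,000–40,000 cells/well by doubling time. Time-zero plates TCA-fixed after 24 h. Five concentrations (10-fold or half-log dilutions from DMSO stock) added; 48 h at 37 °C, 5% CO2. Cold TCA fixation (final 10%, 60 min, 4 °C), 0.4% SRB stain, dye solubilized in 10 mM trizma base, A515.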

RXF 393 = assay: Cytotoxicity against human RXF393 cells assessed as cell growth at 0.01 uM after 48 hrs by sulforhodamine B assay; type: functional; settings: RXF 393, 48 h, read-out: Activity
PC-3 [7] = assay: Cytotoxicity against human PC3 cells assessed as cell growth at 0.01 uM after 48 hrs by sulforhodamine B assay; type: functional; settings: PC-3, 48 h, read-out: Activity
BT-549 = assay: Cytotoxicity against human BT549 cells assessed as cell growth at 0.01 uM after 48 hrs by sulforhodamine B assay; type: functional; settings: BT-549, 48 h, read-out: Activity; summary of the method: as §1
IGROV-1 = assay: Cytotoxicity against human IGROV1 cells assessed as cell growth at 1 uM after 48 hrs by sulforhodamine B assay; type: functional; settings: IGROV-1, 48 h, read-out: Activity
[8] = Growth inhibition of human RPMI8266 cells after 48 hrs by sulforhodamine B assay; type: functional
Summary of the method: (§2)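 Cells grown in RPMI 1640 with 5% FBS and 2 mM L-glutamine, seeded at 5,000–40,000 cells/well according to doubling time. After 24 h, time-zero plates are TCA-fixed. Five concentrations (10-fold or ½log dilutions, DMSO stocks) are applied for 48 h at 37 °C, 5% CO₂. Cells are TCA-fixed, SRB-stained and read at 515 nm. IC₅₀ is taken from [(Ti−Tz)/(C−Tz)]×100 = 50.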

SN12C [9] = assay: Cytotoxicity against human SN12C cells assessed as cell growth at 1 uM after 48 hrs by sulforhodamine B assay; type: functional; settings: read-out: Activity
PC-3 [10] = assay: Cytotoxicity against human PC3 cells assessed as cell growth at 1 uM after 48 hrs by sulforhodamine B assay; type: functional; settings: PC-3, 48 h, read-out: Activity
[11] = Cytotoxicity against human Hs 578T cells assessed as cell growth at 1 uM after 48 hrs by sulforhodamine B assay; type: functional; settings: read-out: Activity
MDA-MB-468 = assay: Cytotoxicity against human MDA-MB-468 cells assessed as cell growth at 1 uM after 48 hrs by sulforhodamine B assay; type: functional; settings: MDA-MB-468, 48 h, read-out: Activity
COLO 205 = assay: Cytotoxicity against human COLO205 cells assessed as cell growth at 10 uM after 48 hrs by sulforhodamine B assay; type: functional; settings: COLO 205, 48 h, read-out: Activity; summary of the method: as §1
NCI-H226 = assay: Growth inhibition of human NCI-H226 cells after 48 hrs by sulforhodamine B assay; type: functional; settings: NCI-H226, 48 h; summary of the method: as §2
HT-29 [12] = assay: Growth inhibition of human HT-29 cells after 48 hrs by sulforhodamine B assay; type: functional, cell-based; settings: HT-29, 48 h; for CC50: read-out: LC50 (the source's name); summary of the method: as §2
SF-539 = assay: Growth inhibition of human SF539 cells after 48 hrs by sulforhodamine B assay; type: functional, cell-based; settings: for CC50: read-out: LC50 (the source's name); summary of the method: as §2
[13] = target: Tyrosine-protein kinase Fyn (Homo sapiens) (UniProt P06241); assay: Inhibition of FYN at 10 uM by HotSpot assay
Tyrosine-protein kinase Fyn (Homo sapiens), sequence (P06241 2-537 limits assumed): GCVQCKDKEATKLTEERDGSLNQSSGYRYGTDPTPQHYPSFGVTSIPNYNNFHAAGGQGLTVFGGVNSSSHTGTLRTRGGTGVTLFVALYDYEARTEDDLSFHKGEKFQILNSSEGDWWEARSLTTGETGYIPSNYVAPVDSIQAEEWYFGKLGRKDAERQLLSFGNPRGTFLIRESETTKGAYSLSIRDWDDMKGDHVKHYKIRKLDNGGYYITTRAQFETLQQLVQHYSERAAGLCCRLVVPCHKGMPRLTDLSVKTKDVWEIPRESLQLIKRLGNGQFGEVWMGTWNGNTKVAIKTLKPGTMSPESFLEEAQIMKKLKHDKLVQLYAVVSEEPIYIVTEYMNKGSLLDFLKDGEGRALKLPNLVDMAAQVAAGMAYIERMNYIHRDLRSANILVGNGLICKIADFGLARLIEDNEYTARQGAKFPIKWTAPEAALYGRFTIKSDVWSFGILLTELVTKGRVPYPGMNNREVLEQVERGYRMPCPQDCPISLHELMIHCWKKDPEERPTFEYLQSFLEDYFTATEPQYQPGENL

[14] = target: Mast/stem cell growth factor receptor Kit (Homo sapiens) (UniProt P10721); assay: Inhibition of c-Kit at 10 uM by HotSpot assay
Mast/stem cell growth factor receptor Kit (Homo sapiens), sequence (P10721 whole entry): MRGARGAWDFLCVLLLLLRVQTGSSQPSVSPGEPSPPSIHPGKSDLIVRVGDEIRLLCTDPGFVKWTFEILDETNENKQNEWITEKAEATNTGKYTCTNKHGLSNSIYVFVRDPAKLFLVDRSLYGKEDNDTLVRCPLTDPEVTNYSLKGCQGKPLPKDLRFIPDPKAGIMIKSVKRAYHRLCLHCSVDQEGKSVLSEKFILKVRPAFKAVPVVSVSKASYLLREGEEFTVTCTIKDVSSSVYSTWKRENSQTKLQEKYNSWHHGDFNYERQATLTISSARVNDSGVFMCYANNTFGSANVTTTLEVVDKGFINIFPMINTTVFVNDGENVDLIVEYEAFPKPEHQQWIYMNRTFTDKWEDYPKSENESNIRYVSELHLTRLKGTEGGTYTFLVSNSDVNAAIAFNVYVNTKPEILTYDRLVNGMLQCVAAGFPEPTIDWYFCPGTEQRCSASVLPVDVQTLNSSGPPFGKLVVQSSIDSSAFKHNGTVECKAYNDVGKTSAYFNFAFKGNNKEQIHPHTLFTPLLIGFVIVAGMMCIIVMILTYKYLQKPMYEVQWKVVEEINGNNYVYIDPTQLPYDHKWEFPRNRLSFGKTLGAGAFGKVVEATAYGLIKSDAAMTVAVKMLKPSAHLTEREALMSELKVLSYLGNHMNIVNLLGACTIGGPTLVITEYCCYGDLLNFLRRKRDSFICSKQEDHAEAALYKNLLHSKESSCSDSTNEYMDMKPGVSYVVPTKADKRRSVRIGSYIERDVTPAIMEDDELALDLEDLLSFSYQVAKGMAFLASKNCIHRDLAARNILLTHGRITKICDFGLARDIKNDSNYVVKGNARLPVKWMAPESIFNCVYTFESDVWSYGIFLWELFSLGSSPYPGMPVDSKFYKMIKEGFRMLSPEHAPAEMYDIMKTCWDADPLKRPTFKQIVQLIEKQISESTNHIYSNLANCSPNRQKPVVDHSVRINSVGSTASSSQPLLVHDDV

[15] = target: Hepatocyte growth factor receptor (Homo sapiens) (UniProt P08581); assay: Inhibition of c-MET at 10 uM by HotSpot assay
Hepatocyte growth factor receptor (Homo sapiens), sequence (P08581 whole entry): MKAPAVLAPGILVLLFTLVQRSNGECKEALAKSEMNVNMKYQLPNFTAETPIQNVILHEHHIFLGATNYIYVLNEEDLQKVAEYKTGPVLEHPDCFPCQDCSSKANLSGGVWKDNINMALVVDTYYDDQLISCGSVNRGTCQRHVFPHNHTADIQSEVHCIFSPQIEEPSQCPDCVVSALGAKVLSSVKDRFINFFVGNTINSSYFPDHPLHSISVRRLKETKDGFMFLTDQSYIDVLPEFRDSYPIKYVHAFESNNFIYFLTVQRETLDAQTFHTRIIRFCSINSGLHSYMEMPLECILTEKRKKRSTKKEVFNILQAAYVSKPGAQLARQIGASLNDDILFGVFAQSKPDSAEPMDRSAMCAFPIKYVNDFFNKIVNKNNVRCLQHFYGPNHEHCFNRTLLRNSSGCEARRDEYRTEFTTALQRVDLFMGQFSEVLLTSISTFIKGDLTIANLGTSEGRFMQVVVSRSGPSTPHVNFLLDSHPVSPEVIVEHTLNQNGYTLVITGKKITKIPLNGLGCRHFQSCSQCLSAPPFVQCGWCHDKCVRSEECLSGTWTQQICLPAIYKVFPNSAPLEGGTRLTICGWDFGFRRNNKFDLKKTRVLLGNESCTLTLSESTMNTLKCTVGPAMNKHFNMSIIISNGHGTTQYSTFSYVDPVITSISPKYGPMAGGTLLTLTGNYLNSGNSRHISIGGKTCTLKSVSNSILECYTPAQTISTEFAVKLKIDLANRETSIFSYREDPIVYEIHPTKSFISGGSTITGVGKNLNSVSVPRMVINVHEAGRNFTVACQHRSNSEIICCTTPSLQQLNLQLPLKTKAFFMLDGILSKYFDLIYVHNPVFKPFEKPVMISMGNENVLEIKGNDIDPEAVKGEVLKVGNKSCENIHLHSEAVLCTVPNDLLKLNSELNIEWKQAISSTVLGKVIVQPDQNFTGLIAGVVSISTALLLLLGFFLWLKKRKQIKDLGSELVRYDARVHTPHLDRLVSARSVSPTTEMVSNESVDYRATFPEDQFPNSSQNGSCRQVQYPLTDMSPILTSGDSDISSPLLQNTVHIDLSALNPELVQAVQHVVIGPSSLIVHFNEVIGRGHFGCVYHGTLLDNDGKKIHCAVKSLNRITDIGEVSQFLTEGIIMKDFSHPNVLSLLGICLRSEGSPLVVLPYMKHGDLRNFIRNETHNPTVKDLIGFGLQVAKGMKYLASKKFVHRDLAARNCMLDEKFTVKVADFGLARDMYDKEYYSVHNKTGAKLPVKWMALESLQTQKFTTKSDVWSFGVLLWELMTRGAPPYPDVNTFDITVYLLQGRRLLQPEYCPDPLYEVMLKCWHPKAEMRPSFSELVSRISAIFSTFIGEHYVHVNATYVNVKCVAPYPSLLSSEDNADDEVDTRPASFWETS

[16] = target: Cyclin-dependent kinase 2/cyclin E1 (Homo sapiens) (UniProt P24864+P24941); assay: Inhibition of CDK2/Cyclin E at 10 uM by HotSpot assay; type: protein-complex assay
[17] = target: Focal adhesion kinase 1 (Homo sapiens) (UniProt Q05397); assay: Inhibition of PTK2 at 10 uM by HotSpot assay
Focal adhesion kinase 1 (Homo sapiens), sequence (Q05397 2-1052 limits assumed): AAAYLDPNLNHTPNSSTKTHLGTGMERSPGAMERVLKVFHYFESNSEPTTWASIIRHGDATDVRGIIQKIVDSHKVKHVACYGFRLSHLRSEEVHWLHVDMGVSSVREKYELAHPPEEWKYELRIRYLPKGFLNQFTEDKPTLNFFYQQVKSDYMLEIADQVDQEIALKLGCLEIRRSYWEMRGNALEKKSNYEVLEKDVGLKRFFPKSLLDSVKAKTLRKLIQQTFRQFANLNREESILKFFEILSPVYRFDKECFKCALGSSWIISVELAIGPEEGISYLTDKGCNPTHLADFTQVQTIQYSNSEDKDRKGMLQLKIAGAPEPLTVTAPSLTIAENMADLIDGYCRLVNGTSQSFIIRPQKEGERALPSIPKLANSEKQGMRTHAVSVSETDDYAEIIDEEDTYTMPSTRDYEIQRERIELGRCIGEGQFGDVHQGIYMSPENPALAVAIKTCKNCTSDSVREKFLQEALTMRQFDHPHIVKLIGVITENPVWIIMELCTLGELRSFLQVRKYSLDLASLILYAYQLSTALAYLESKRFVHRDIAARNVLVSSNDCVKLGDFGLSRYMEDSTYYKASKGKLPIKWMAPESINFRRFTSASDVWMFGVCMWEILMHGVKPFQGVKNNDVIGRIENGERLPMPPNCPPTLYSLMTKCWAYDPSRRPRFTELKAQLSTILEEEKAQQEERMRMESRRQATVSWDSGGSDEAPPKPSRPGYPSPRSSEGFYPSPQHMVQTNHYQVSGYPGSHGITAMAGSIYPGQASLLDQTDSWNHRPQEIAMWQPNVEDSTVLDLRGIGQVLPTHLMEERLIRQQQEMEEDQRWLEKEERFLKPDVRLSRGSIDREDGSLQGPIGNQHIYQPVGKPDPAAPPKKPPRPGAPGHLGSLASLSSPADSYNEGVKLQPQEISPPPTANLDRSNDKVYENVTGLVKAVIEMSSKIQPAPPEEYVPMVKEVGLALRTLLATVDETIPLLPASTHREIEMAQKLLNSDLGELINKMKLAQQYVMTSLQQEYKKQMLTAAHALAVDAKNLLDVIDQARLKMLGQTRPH

[18] = target: Protein-tyrosine kinase 2-beta (Homo sapiens) (UniProt Q14289); assay: Inhibition of PTK2B at 10 uM by HotSpot assay
Protein-tyrosine kinase 2-beta (Homo sapiens), sequence (Q14289 whole entry, looked up): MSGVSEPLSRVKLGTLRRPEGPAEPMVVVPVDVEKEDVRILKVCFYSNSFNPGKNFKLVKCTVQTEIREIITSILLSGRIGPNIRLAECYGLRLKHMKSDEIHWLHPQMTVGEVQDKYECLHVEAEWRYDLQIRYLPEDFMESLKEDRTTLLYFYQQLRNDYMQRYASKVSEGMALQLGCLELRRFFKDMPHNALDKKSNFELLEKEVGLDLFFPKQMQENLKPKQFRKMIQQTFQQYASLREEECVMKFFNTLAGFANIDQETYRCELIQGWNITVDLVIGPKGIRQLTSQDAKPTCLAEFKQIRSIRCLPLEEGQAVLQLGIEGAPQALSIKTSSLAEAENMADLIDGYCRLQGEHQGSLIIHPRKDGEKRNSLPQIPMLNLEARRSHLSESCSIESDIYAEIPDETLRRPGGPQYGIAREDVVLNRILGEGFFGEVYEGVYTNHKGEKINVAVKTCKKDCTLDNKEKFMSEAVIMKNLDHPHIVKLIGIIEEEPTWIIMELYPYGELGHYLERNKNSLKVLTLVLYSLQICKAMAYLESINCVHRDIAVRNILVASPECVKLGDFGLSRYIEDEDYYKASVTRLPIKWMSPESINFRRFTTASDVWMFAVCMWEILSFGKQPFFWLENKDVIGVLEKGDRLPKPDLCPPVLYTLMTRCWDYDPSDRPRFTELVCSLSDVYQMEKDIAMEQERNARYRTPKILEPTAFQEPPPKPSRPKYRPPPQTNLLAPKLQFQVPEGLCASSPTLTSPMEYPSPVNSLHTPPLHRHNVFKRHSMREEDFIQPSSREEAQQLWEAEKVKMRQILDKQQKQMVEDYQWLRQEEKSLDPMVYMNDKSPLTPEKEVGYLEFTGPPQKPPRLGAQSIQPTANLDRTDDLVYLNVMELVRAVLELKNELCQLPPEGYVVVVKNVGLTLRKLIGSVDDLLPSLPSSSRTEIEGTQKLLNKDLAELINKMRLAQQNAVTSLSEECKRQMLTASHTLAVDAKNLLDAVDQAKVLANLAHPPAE

[19] = read-out: LC50 (the source's name)

For `CC(=O)c1ccccc1-c1ccc(-c2ccnc(NC(=O)Nc3cc(N4CCOCC4)cc(C(F)(F)F)c3)n2)cn1`, the growth at 0.001 µM (MOLT-4) was 94%, the growth at 0.001 µM (T47D [1]) was 106% and the growth at 0.01 µM (T47D [2]) was 102%. It also gave a growth at 0.1 µM (HT-29 [3]) of 98%, a growth at 0.1 µM (OVCAR-8) of 66% and a growth at 10 µM (SNB-19) of 26%. It also gave a growth at 0.01 µM (NCI-H522) of 103%, a growth at 10 µM (SN12C [4]) of 79% and a growth at 10 µM (MCF7) of 70%. The growth at 10 µM [5] was 13%, the growth at 1 µM [6] was 78% and the growth at 1 µM (HCT-15) was 88%. For the same molecule, the growth at 1 µM (SF-268) was 60%, the growth at 0.01 µM (OVCAR-3) was 95% and the growth at 0.01 µM (A498) was 83%. It also gave a growth at 0.01 µM (RXF 393) of 108%, a growth at 0.01 µM (PC-3 [7]) of 108% and a growth at 0.01 µM (BT-549) of 91%. It also gave a growth at 1 µM (IGROV-1) of 40%, a GI50 [8] of over 100 µM and a TGI [8] of over 100 µM. The CC50 [8, 19] was over 100 µM, the growth at 1 µM (SN12C [9]) was 64% and the growth at 1 µM (PC-3 [10]) was 78%. The growth at 1 µM [11] was 22%, the growth at 1 µM (MDA-MB-468) was 109% and the growth at 10 µM (COLO 205) was 115%. The GI50 (NCI-H226) was over 100 µM, the TGI (NCI-H226) was over 100 µM and the CC50 (NCI-H226; [19]) was over 100 µM. The GI50 (HT-29 [12]) was over 100 µM, the IC50 (HT-29 [12]) was over 100 µM and the TGI (HT-29 [12]) was over 100 µM. It also gave a CC50 (HT-29 [12]) of over 100 µM, a TGI (SF-539; Homo sapiens, SF-539, 48 h) of over 100 µM and a CC50 (SF-539; Homo sapiens, SF-539, 48 h) of over 100 µM. For the same molecule, the IC50 (SF-539; sf-539) was “Not Active”.

`CC(=O)Nc1cccc(-c2ccc(-c3ccnc(NC(=O)Nc4cc(C(F)(F)F)cc(C(F)(F)F)c4)n3)cn2)c1.Cl` showed a growth at 0.001 µM (MOLT-4) of 95%, a growth at 0.001 µM (T47D [1]) of 89% and a growth at 0.01 µM (T47D [2]) of 80%. It also gave a growth at 0.1 µM (HT-29 [3]) of 101%, a growth at 0.1 µM (OVCAR-8) of 85% and a growth at 10 µM (SNB-19) of -88%. It also gave a growth at 0.01 µM (NCI-H522) of 77%, a growth at 10 µM [5] of 18% and an inhibition [13] of 50%. It also gave an inhibition [14] of under 50%, an inhibition [15] of under 50% and an inhibition [16] of under 50%. It also gave an inhibition [17] of under 50%, a growth at 1 µM (HCT-15) of 18% and a growth at 1 µM (SF-268) of 31%. For the same molecule, the growth at 0.01 µM (OVCAR-3) was 105%, the growth at 0.01 µM (A498) was 92% and the growth at 0.01 µM (BT-549) was 91%. It also gave a growth at 1 µM (IGROV-1) of -2%, an inhibition [18] of under 50% and a growth at 1 µM (SN12C [9]) of 49%. It also gave a growth at 1 µM [11] of 43%, a growth at 1 µM (MDA-MB-468) of -79% and a growth at 10 µM (COLO 205) of 3%. The GI50 (HT-29 [12]) was 3 µM, the IC50 (HT-29 [12]) was 3 µM and the TGI (HT-29 [12]) was 8.74 µM. It also gave a CC50 (HT-29 [12]) of 57.6 µM, a GI50 (SF-539; Homo sapiens, SF-539, 48 h) of 5.48 µM and a TGI (SF-539; Homo sapiens, SF-539, 48 h) of 18.9 µM. The IC50 (SF-539; Homo sapiens, SF-539, 48 h, read-out: IC50) was 5.48 µM and the CC50 (SF-539; Homo sapiens, SF-539, 48 h) was 44.3 µM.
